Compounds with a hit are over-represented: about 1.9% of the library has one in this group of screens.
RAD52 inh – RAD52 (human) annealing inhibition | P43351 | recombinant RAD52 DNA annealing, FRET fluorescence | inhibition, % at 18.7 µM | hit rate 0.46% among 360,000 | AID 651710;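 active = every replicate showing at least 50% inhibition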
Target sequence (P43351 whole entry, looked up): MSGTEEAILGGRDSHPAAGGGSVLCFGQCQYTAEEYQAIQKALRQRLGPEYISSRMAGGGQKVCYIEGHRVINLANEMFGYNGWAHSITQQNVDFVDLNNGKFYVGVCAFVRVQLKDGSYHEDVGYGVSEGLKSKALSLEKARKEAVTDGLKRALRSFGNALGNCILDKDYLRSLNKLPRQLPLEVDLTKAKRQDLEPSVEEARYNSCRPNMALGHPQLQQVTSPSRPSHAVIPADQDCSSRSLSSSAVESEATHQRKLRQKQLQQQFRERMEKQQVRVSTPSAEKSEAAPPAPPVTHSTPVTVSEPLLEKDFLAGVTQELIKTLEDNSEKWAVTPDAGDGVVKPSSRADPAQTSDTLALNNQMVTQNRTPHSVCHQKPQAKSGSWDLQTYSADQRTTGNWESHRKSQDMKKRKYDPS
RAD54 branch – blocks human RAD54 Holliday junction branch migration; FAM/BHQ fluorescence; hit rate 0.14% among 360,000; inhibition, % at 10.4 µM; Q92698;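 active = mean normalized replicate activity at least 40 and at least half of replicates scoring 40 or more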;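 also: 0% = median of neutral control wells and 100% = median of positive control wells; inhibitors cause a drop in the FAM fluorescence signal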
PglD inh – blocks C. jejuni PglD acetyltransferase activity; purified PglD enzyme, DTNB colorimetric CoA detection; inhibition, % at 12.5 µM; AID 602405; hit rate 0.098% among 360,000; in the data active = inhibition above about 16%, passing the limit was not always enough
rRNA inh HTS – selective bacterial rRNA inhibition in E. coli | E. coli WT GFP vs humanized-ribosome RFP mutants, fluorescence, 24 h; stronger effect = lower value; DMSO median 0, no signal -100 | GFP signal change (wild-type ribosome), % (concentration not given with the values) | hit rate 1.6% among 350,000;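 active = significant combined selectivity score with lowered wild-type GFP, culture density cut under 30%, mutant RFP and density less affected; inactive = any of these conditions unmet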
Cneo AK release – Cryptococcus neoformans lysis via adenylate kinase release; C. neoformans lysis, adenylate kinase release luminescence, 4 h; normalised: neutral wells 0, clomiphene wells 100; lysis activity, % at 15 µM; hit rate 0.2% among 360,000; AID 651654;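 active = mean lysis activity across replicates of at least 80%, whatever share of replicates individually reach that level; inactive = mean lysis activity below 80%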
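Test system: log-phase Cryptococcus neoformans yeast cells; Quantity: yeast cell density of 5 × 10^6 cells/mL; Buffer or medium: YPD; Doses: single compound concentration per well; Timing: 4 h at 37 °C static, read 1 h later; Measured by: AK luminescence; Read-out basis: lysis from increased AK signal; Control set: Clomiphene as positive control.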
DNA binding – binds DNA, flagging false Rad54 inhibitor hits; shares compounds with RAD54 branch; Acridine orange-DNA displacement, fluorescence polarization, 20 min; AC50, µM (highest dose often 35 µM), without a hit: top-dose activity change, negative = DNA binding; hit rate 8% among 460; AID 651673;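 active = signal drop giving an AC50 within twice the top valid tested concentration of each sample, actives reach about 35 µM in these data; inactive = activity opposite to expected, plus the rest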;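 also: polarization loss reports compound binding to salmon sperm DNA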
PglD confirm – blocks Campylobacter jejuni PglD acetyltransferase activity; shares compounds with PglD inh; Purified C. jejuni PglD, DTNB absorbance 412 nm; inhibition, % at 20 µM; 320 tested, under 10 active; AID 743156;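 active = mean inhibition across replicates of at least 20% with every single replicate also at 20% or more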;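 also: initial rate of CoA release by acetyl transfer from AcCoA to the UDP-4-amino sugar; 0% = median of neutral control wells and 100% = median of positive control wells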
DNA binder FP – binds DNA, flagging false RAD52 inhibitor hits. shares compounds with RAD52 inh. Salmon sperm DNA/acridine orange FP displacement, DNA binding. AC50, µM. hit rate 8% among 1,000. AID 652128;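 active = fitted half-maximal concentration for signal loss at or below twice the highest dose tested, in every separate run, actives reach about 64 µM in these data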
* hit, by the source's call; i = inactive; x = not tested or not shown.

SMILES	RAD52 inh	RAD54 branch	PglD inh	rRNA inh HTS	Cneo AK release	others
COc1ccc(OC(=O)N(C)C[C@H]2OCc3ccccc3-c3c(n(C)c4ccccc34)C(=O)N([C@@H](C)CO)C[C@@H]2C)cc1	21	x	x	2	x
CCCN1[C@@H]2c3ccc(-c4cccc(OC)c4)c(=O)n3C[C@H]1[C@H](CO)[C@H]2C(=O)OC	-10	x	x	0	x
CCCCn1nnnc1C(C1CC1)N1CCC(n2c(=O)[nH]c3ccccc32)CC1 (stereo not given)	-9	-8	-1	-20*	-1
Cc1cc(N2CCN(C)CC2)nc2ccccc12	4	6	-6	12	-4
COC(=O)[C@@H]1[C@@H](CO)[C@@H]2Cn3c(ccc(-c4ccccc4)c3=O)[C@H]1N2S(=O)(=O)c1ccccc1C	1	2	1	-4	1
CCN1[C@@H]2c3ccc(-c4cccc(OC)c4)c(=O)n3C[C@H]1[C@H](CO)[C@H]2C(=O)OC	-8	9	-5	-3	-2
CN1CCC(N(C)c2nc(-c3ccccc3)nc3ccccc23)CC1	48	67*	-4	13	-11	DNA binding=-16%
NC(Cc1nc2ccccc2[nH]1)c1ccc(Cl)cc1 (stereo not given)	-2	-14	1	-45*	-22
COc1ccc(-[n+]2c(-c3ccccc3)cc(-c3ccccc3)cc2-c2ccccc2)cc1	11	x	x	-57	x
O=c1c2ccccc2nc(-c2cccs2)n1-c1ccccc1	x	4	-5	x	0
O=C(c1ccc(Cl)cc1)C1CCCN(Cc2ccc3nonc3c2)C1 (stereo not given)	-8	4	-6	-28*	2
Oc1ccc(-[n+]2c(-c3ccccc3)cc(-c3ccccc3)cc2-c2ccccc2)cc1	60*	12	-5	-57	-2	DNA binder FP=i
NC(N)=N/N=C/c1cn(-c2ccccc2)nc1-c1cccs1	88*	x	x	-62	x	DNA binder FP=i
Cc1[nH]c2ccccc2c1C1=CCNCC1	65*	2	2	-56	2	DNA binder FP=i
COc1cccc(C2CCN(C)C2)c1 (stereo not given)	-9	-1	-3	-1	-2
O=C(Cc1cccnc1)N1CCCCN2[C@H](CO)[C@@H](c3ccc(C#CC4CC4)cc3)[C@@H]2C1	10	-10	4	x	0
COc1ccccc1-n1c(Cc2ccccc2)nc2ccccc2c1=O	-5	3	3	-22*	-1
C=CCN1[C@@H]2CN(S(C)(=O)=O)C[C@H]1C2c1ccccc1 (stereo not given in full)	x	x	x	-1	x
CCCC(=O)NC(Oc1ccc(Cl)cc1Cl)C(Cl)(Cl)Cl (stereo not given)	-7	x	x	10	x
COC(=O)[C@@H]1[C@@H](CO)[C@@H]2Cn3c(ccc(C4=CCCC4)c3=O)[C@H]1N2Cc1ccccn1	-50	0	-1	1	-5
Fc1ccc(CN2CC3NC(C2)C3c2ccc(Br)cc2)cc1 (stereo not given)	x	x	x	-4	x
COc1ccc(C(O)(c2cncnc2)C2CC2)cc1 (stereo not given)	7	x	x	x	2
Fc1cccc(CN2CCN(c3ccc(Cl)cc3)CC2)c1	-5	-10	-1	-14	-3
C/C=C/c1ccc(C2[C@@H]3CN(Cc4cccnc4)C[C@H]2N3)cc1 (stereo not given in full)	58*	x	x	3	x
Cc1cc(N2CCNC[C@@H]2C)ccc1N1CC[C@@H](O)C1	96*	x	x	7	x	DNA binder FP=i
SMILES	RAD52 inh	RAD54 branch	PglD inh	rRNA inh HTS	Cneo AK release	others
COc1ccc2c(c1)[nH]c1c(C)nccc12	29	71*	1	x	0	DNA binding=-15%
CCOc1ccc(C(C)=O)cc1Cn1ccsc1=N	64*	12	0	11	5	DNA binder FP=i
OC[C@@H]1Nc2ccc(C#Cc3cccnc3)cc2[C@H]2NCC[C@@H]12	x	x	x	14	x
CCC(=O)N1[C@@H]2c3ccc(C4=CCCC4)c(=O)n3C[C@H]1[C@H](CO)[C@H]2C(=O)OC	-11	-12	-3	1	19
Cc1cc(C)cc(N2C(=O)/C(=C\c3ccc(N4CCN(C)CC4)o3)C(=O)NC2=S)c1	-94	-176	76*	x	4	PglD confirm=-1
Cc1ccccc1-c1ccc([C@@H]2[C@H](CO)N3CCCCN(C(=O)Cc4ccccn4)C[C@@H]23)cc1	-18	3	1	-2	-1
COc1cccc(-c2ccc3n(c2=O)C[C@H]2[C@H](CO)[C@@H](C(=O)O)[C@@H]3N2Cc2ccccc2F)c1	x	x	x	-3	x
CCCNS(=O)(=O)c1ccc(OCC(=O)N2CCN(Cc3ccc4c(c3)OCO4)CC2)cc1	x	-1	29*	x	-2	PglD confirm=8
COC(=O)C1C(O)C(C)C(O)C(C)/C=C\C=C(/C)C(=O)Nc2c(C)c(OC(C)=O)c3c(c2O)C(=O)C(C)=C2OCOC(=C23)/C(C)=C/C(C)(O)C(O)C(C)C1O (stereo not given)	-12	-6	1	-17*	-2
CCN1CCN(c2ccc(N)c(C)c2)CC1	92*	77*	3	1	7	DNA binding=4%;DNA binder FP=i
COc1ccc(OC(=O)N(C)C[C@@H]2OCc3ccccc3-c3c(n(C)c4ccccc34)C(=O)N([C@H](C)CO)C[C@H]2C)cc1	4	x	x	-1	x
CCCc1nc2ccccc2c(=O)n1-c1ccccc1OC	x	6	3	x	-3
CCCCCCC(=O)N/N=C/c1c(O)n(C(C)CC)c(=S)[nH]c1=O (stereo not given)	-47	2	-4	-23*	-2
C/C=C/c1ccc(C2[C@@H]3CN(C(=O)C4CCC4)C[C@H]2N3)cc1 (stereo not given in full)	x	x	x	1	x
COc1cccc(CC(=O)N2CCN(Cc3cccc(Cl)c3)CC2)c1	-10	-5	6	-8	0
O=C(c1ccc(Cl)cc1)C1CCCN(Cc2cccc3cccnc23)C1 (stereo not given)	-1	10	-4	-23*	2
CN1CC[C@@H]2CN[C@H](c3ccccc3Br)C[C@@H]21	71*	x	x	21	x	DNA binder FP=i
CC(=O)N1C[C@@H]2C(c3ccccc3)[C@H](C1)N2C (stereo not given in full)	x	x	x	1	x
O=C([O-])c1ccc(-[n+]2c(-c3ccccc3)cc(-c3ccccc3)cc2-c2ccccc2)cc1	57*	14	2	-7	1	DNA binder FP=i

Compound activity (PubChem)
